Data set [1] deals with CAL-51. The experiment in a line: Antiproliferative activity against human CAL51 cells assessed as reduction in cell viability after 3 days by CellTiter-Glo reagent-based luminescent assay. Format: functional. The conditions noted are these: CAL-51, 72 h. In general terms: In ATP-based viability assays light output follows the ATP content of the culture.
The nature of data set [2]: AUC in rat at 10 mg/kg, po. The data set is classed as ADME, organism-based. The conditions noted are these: in vivo. Put shortly:
(§1)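 Rat oral PK at 10 mg/kg. Compound is given as a solution in CMCT (0.5% CMC/0.25% tween-80) or formulated in 5% TPGS, 10% captisol, 50 mM citrate buffer. Cmax and AUC are recorded.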

Data set [3] in a line: Toxicity in CB17 SCID mouse xenografted with human CAL51 cells assessed as body weight loss at 5 mg/kg, iv q4d and measured up to 31 days relative to control. Format: organism-based. Particulars: in vivo, 744 h.
The test system of data set [4] is CAL-51. Briefly: Antitumor activity against human CAL51 cells xenografted in CB17 SCID mouse assessed as tumor growth inhibition at 5 mg/kg, iv q4d and measured twice per week up to 31 days by caliper method relative to control. The data set is classed as functional. The conditions noted are these: CAL-51, iv, 744 h, read-out: TGI. In general terms: Xenograft models place foreign cells or tissue in a host animal.

Data set [5] deals with T1, Dual specificity protein kinase TTK (Homo sapiens, UniProt P33981).
T1 sequence (P33981 whole entry): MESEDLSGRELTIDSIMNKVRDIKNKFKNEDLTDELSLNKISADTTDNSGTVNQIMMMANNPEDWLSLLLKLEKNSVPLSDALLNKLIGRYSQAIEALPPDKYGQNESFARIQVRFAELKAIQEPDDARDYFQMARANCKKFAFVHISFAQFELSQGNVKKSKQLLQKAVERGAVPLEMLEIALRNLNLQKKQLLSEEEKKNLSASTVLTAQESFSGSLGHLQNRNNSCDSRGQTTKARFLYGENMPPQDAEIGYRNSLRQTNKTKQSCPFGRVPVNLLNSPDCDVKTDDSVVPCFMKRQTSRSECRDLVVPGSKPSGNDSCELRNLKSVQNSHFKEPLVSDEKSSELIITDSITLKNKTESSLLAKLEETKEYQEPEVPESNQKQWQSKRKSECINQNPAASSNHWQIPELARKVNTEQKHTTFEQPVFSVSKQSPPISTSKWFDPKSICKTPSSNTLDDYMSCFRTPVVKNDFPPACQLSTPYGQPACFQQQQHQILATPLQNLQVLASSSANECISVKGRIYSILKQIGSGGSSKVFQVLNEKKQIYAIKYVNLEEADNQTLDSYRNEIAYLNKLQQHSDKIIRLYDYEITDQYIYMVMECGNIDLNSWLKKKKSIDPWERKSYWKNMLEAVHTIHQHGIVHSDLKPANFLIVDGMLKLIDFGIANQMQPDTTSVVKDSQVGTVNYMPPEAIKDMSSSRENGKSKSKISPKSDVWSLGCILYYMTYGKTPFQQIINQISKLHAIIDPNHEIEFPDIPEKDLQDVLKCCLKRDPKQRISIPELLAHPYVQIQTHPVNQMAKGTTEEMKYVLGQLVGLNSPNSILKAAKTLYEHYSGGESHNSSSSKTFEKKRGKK
The experiment in a line: Inhibition of Kinase Tracer 236 binding to recombinant human full-length GST-tagged TTk expressed in baculovirus expression system measured after 1 hr by LanthaScreen Eu--kinase binding assay. Background: In TR-FRET formats the signal depends on donor and acceptor labels being close together.

Data set [6] can be described thus: Cmax in CB17 SCID mouse at 30 mg/kg, po. Format: ADME, organism-based. Further details: dose 30 mg/kg, route oral. Particulars: in vivo. The essentials:
(§2)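 Oral PK in SCID mice at 30 mg/kg. Compound is formulated either in CMCT (0.5% CMC/0.25% tween-80) or in 5% TPGS, 10% captisol, 50 mM citrate buffer, depending on compound. Cmax and AUC are measured.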

A short description of data set [7]: AUC in CB17 SCID mouse at 30 mg/kg, po. Particulars: in vivo. The data set is classed as ADME, organism-based. The essentials:
as §2

The nature of data set [8]: Cmax in rat at 10 mg/kg, po. Particulars: in vivo. The data set is classed as ADME, organism-based. Further details: dose 10 mg/kg, route oral. Put shortly: as §1
Data set [9] in a line: Metabolic stability in human liver S9 fraction assessed as parent compound remaining after 60 mins. Particulars: read-out: Stability. The data set is classed as ADME, subcellular.
Data set [10] concerns the target T1, Dual specificity protein kinase TTK. The experiment in a line: Inhibition of TTK autophosphorylation in human CAL51 cells by radioimmuno-precipitation assay. Format: cell-based.
Data set [11] in a line: Oral bioavailability in rat at 5 mg/kg. The conditions noted are these: in vivo.

The structures appear in SMILES notation.

As to `COc1cc(N2CCC(C)(O)CC2)ccc1Nc1nc(O[C@H]2CCOC(C)(C)C2)c2cc[nH]c2n1`, in the data set with CAL-51 [1], the IC50 (commonly the concentration needed to halve the response being measured) stood at 0.071 µM. Moreover, the AUC (in general, the area under the concentration-time curve, a measure of exposure) in [2] was 11 µM·h.

Regarding `CC(=O)O[C@@]12CO[C@@H]1C[C@H](O)[C@@]1(C)C(=O)[C@H](O)C3=C(C)[C@@H](OC(=O)[C@H](O)[C@@H](NC(=O)OC(C)(C)C)c4ccccc4)C[C@@](O)([C@@H](OC(=O)c4ccccc4)[C@H]21)C3(C)C` [DOCETAXEL ANHYDROUS], in [3], the Activity is 20%. For the same molecule, the inhibition in vivo at 5 mg/kg in the data set with CAL-51 [4] stood at 61%.

Consider `COc1cc(C(=O)N(C)C)ccc1Nc1nc(OC2COC2)c2cc[nH]c2n1`, for which the figures for the IC50 (in the data set on CAL-51 [1]; in [5]) were 1.96 µM and 0.0072 µM, respectively.

Consider `COc1cc(C(=O)N(C)C)ccc1Nc1nc(OC(C)C)c2cc[nH]c2n1`, for which the IC50 in the data set on CAL-51 [1] is 1.27 µM; in data set [5], 0.0032 µM.

Turning to `COc1cc(C(=O)N(C)C)ccc1Nc1nc(O[C@H]2CC[C@](C)(O)CC2)c2cc[nH]c2n1`, the IC50 in the data set with CAL-51 [1] stood at 0.069 µM; in data set [5], 0.0006 µM.

As to `COc1cc(C(=O)N(C)C)ccc1Nc1nc(OC2CCCCC2)c2cc[nH]c2n1`, the IC50 amounted to 0.19 µM with CAL-51 [1] and 0.0013 µM in data set [5].

On to `COc1cc(C(=O)N(C)C)ccc1Nc1nc(OC2CCCC2)c2cc[nH]c2n1`, for which the IC50 in the data set on CAL-51 [1] stood at 0.497 µM; in [5] it was 0.0013 µM.

In the case of `COc1cc(N2CCN(C(=O)CO)CC2)ccc1Nc1nc(O[C@H]2CCOC(C)(C)C2)c2cc[nH]c2n1`, the Cmax (in general, the maximum level reached in the sampled fluid or tissue) in data set [6] was found to be 9.86 µM; in data set [8], 2.53 µM. The figures for the AUC in data set [7] and in [2] were 17.6 µM·h and 9.5 to 9.52 µM·h, respectively. The values for the IC50 (with CAL-51 [1]; in data set [10]; in [5]) were 0.037 µM, 0.016 µM and 0.0013 µM, respectively. In data set [9], the remaining at 1 h came to 79%.

With `COc1cc(C(=O)N(C)C)ccc1Nc1nc(O[C@H]2CCOC(C)(C)C2)c2cc[nH]c2n1`, the results for the IC50 (in the data set with CAL-51 [1]; in data set [5]) were 0.131 µM and 0.001 µM, respectively. This molecule also gave an AUC in data set [2] of 30 µM·h.

For the molecule `COc1cc(N2CCN(C3COC3)CC2)ccc1Nc1nc(O[C@H]2CCOC(C)(C)C2)c2cc[nH]c2n1`, the highest concentration (Cmax) in [6] was found to be 11.8 µM; in data set [8] it was 4.43 µM. Moreover, the AUC in data set [7] came to 35.3 µM·h; in data set [2] it was 24 µM·h. Besides, the IC50 in the data set on CAL-51 [1] came out at 0.084 µM; in data set [10] it was 0.044 µM; in data set [5], 0.0025 µM. The remaining at 1 h in data set [9] amounted to 85%.

In the case of `COc1cc(C(=O)N2CCOCC2)ccc1Nc1nc(O[C@H]2CCOC(C)(C)C2)c2cc[nH]c2n1`, the IC50 with CAL-51 [1] came out at 0.406 µM.

`CNC(=O)c1ccc(Nc2nc(OC3CCCC3)c3c(-c4ccc5nc(C)oc5c4)c[nH]c3n2)c(OC)c1`: in data set [11], the bioavailability – broadly, dose-corrected exposure relative to a reference, in per cent – is 0.9%.

For `COc1cc(C(=O)N(C)C)ccc1Nc1nc(OC2CCOCC2)c2cc[nH]c2n1`, the IC50 stood at 0.198 µM with CAL-51 [1] and 0.001 µM in data set [5].

In the case of `CCOc1cc(C(=O)N(C)C)ccc1Nc1nc(O[C@H]2CC[C@@](C)(O)CC2)c2cc[nH]c2n1`, in the data set on CAL-51 [1], the IC50 stood at 0.026 µM.

Consider `CN(C)C(=O)c1ccc(Nc2nc(O[C@H]3CC[C@@](C)(O)CC3)c3cc[nH]c3n2)c(OCC(F)(F)F)c1`, for which the IC50 in the data set on CAL-51 [1] amounted to 0.015 µM. For the same molecule, the AUC in [2] was found to be 16.1 µM·h.

Turning to `C[C@@H](Oc1cc(C(=O)N(C)C)ccc1Nc1nc(O[C@H]2CC[C@@](C)(O)CC2)c2cc[nH]c2n1)C(F)(F)F`, the IC50 with CAL-51 [1] came to 0.024 µM. The AUC in data set [2] was determined as 30 µM·h.

Take `COc1cc(N2CCOCC2)ccc1Nc1nc(O[C@H]2CCOC(C)(C)C2)c2cc[nH]c2n1`: the IC50 in the data set on CAL-51 [1] stood at 0.053 µM. The molecule also had an AUC in data set [2] of 14.7 µM·h.

Take `COc1cc(C(=O)N(C)C)ccc1Nc1nc(O[C@H]2CC[C@@](C)(O)CC2)c2cc[nH]c2n1`: the IC50 in the data set with CAL-51 [1] turned out to be 0.044 µM; in data set [5], 0.0007 µM. In [2], this molecule registered an AUC of 21.8 µM·h.
